Results taken from ChEMBL document CHEMBL4049460, “Trisubstituted Imidazoles with a Rigidized Hinge Binding Motif Act As Single Digit nM Inhibitors of Clinically Relevant EGFR L858R/T790M and L858R/T790M/C797S Mutants: An Example of Target Hopping” (J Med Chem, 2017).
Values after ≈ are worked out from the molar mass of the structure shown. Active and inactive are the calls of the source. No cut-off for these calls is given here.

Assays:
[1] = molecular target: Mitogen-activated protein kinase 10 (Homo sapiens) (UniProt P53779); assay: Inhibition of recombinant full-length human JNK3 (M1 to R426 residues) expressed in Escherichia coli assessed as residual activity at 1 uM in presence of [33-gamma]-ATP after 60 mins by scintillation counting method relative to control
Sequence of Mitogen-activated protein kinase 10 (Homo sapiens) (P53779 whole entry, the tested form may be a part): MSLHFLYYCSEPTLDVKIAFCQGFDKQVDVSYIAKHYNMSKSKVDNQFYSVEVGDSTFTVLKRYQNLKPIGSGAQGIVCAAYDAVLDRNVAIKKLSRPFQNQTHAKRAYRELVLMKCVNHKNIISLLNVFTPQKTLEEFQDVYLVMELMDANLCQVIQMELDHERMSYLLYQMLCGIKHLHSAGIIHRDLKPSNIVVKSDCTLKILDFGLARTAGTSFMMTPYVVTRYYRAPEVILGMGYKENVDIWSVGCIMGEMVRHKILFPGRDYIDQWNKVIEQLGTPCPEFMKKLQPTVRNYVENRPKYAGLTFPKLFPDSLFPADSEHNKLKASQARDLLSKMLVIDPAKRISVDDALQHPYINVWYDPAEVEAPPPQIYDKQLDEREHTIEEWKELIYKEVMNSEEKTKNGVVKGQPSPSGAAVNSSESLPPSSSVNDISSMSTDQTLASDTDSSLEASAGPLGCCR

[2] = tested on: Epidermal growth factor receptor (Homo sapiens), P00533 [L858R,T790M]; assay: (§1) Inhibition of recombinant human N-terminally GST-His6 tagged EGFR T790M/L858R double mutant (H672 to A1210 residues) C-terminal fragment harboring 3C cleavage site expressed in Baculovirus infected Sf9 cells assessed as residual activity at 1 uM in presence of [33-gamma]-ATP after 60 mins by scintillation counting method relative to control
[3] = tested on: Epidermal growth factor receptor (Homo sapiens), P00533 [L858R]; assay: Ratio of Kd for human EGFR L858R mutant (669 to 1011 residues) after 1 hr to Kd for human EGFR L858R mutant (669 to 1011 residues) after 6 hrs
Summary of the method: (§2)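 Kd from competition with an immobilized active-site-directed ligand […]. Ratio compares 1 h compound–kinase equilibration against an arm with 6 h overall equilibration.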

[4] = molecular target: T1, Mitogen-activated protein kinase 14 (Homo sapiens, UniProt Q16539); assay: Inhibition of recombinant full-length human p38alpha MAPK (M1 to S360 residues) expressed in Escherichia coli at 1 uM in presence of [33-gamma]-ATP after 60 mins by scintillation counting method
T1 sequence (Q16539 whole entry, the tested form may be a part): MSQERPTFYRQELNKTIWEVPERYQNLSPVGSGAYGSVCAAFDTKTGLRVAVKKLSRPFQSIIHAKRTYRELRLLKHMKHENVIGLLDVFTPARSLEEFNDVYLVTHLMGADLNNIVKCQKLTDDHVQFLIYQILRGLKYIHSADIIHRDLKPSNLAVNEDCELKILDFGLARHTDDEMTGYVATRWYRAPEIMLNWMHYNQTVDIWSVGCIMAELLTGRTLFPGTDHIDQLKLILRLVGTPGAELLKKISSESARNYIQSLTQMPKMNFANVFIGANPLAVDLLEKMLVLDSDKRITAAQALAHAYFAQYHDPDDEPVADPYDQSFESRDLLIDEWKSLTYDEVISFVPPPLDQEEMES

Homo sapiens [5] = organism: Homo sapiens; assay: Selectivity ratio of IC50 for EGFR L858R/T790M double mutant (unknown origin) to IC50 for wild-type EGFR (unknown origin)
[6] = tested on: Epidermal growth factor receptor (Homo sapiens), P00533 [L858R]; assay: as §1, with “L858R” for “T790M/L858R double”
[7] = molecular target: T2, Epidermal growth factor receptor (Homo sapiens, UniProt P00533); assay: Ratio of Kd for wild-type human EGFR (669 to 1011 residues) after 1 hr to Kd for wild-type human EGFR (669 to 1011 residues) after 6 hrs; format: ADME; summary of the method: as §2
[8] = molecular target: Receptor tyrosine-protein kinase erbB-2 (Homo sapiens) (UniProt P04626); assay: as §1, with “recombinant wild-type” for “recombinant”, “ERBB2 (Q679” for “EGFR T790M/L858R double mutant (H672”, “V1255” for “A1210”, “thrombin” for “3C”
Sequence of Receptor tyrosine-protein kinase erbB-2 (Homo sapiens) (P04626 whole entry, the tested form may be a part): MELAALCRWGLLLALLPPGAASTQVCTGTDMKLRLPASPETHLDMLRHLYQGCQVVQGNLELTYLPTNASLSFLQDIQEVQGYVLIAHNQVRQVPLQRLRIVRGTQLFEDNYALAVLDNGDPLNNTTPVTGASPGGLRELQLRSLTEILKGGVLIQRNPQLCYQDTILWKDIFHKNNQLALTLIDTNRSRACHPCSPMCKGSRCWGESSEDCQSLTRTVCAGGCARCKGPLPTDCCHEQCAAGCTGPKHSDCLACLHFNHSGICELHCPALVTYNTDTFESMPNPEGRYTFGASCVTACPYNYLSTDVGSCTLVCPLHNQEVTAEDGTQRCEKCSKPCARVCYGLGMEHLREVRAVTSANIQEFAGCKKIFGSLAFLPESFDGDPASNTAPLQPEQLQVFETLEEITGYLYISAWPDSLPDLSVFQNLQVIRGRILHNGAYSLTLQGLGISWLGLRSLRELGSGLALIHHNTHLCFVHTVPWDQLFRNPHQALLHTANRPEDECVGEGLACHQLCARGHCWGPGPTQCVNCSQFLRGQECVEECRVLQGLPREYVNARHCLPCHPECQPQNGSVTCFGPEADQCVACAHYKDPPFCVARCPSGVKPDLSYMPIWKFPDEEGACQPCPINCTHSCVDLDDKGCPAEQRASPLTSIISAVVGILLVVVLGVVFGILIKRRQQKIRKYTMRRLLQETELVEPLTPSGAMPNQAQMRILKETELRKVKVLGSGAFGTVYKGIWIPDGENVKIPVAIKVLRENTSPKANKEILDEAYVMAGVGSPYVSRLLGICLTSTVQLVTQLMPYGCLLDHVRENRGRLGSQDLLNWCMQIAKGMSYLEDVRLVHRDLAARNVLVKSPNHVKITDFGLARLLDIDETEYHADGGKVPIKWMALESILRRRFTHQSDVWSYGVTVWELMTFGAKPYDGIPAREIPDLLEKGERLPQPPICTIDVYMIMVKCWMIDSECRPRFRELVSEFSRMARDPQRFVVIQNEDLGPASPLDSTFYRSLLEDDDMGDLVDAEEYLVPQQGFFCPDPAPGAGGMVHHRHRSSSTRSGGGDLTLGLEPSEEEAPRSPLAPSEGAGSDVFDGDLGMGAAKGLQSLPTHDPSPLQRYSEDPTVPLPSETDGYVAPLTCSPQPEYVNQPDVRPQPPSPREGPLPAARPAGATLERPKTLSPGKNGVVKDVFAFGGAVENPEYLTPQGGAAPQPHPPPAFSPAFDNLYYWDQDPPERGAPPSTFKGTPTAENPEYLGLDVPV

[9] = molecular target: T3, Epidermal growth factor receptor (Homo sapiens, UniProt P00533, L858R); assay: Binding affinity to human EGFR L858R mutant (669 to 1011 residues) expressed in bacterial system incubated for 1 hr
Summary of the method: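 Competition binding: compound's ability to displace an immobilized, active-site-directed ligand from the kinase, reported as Kd. Compound and kinase were combined and equilibrated 1 h without dilution before read-out.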

[10] = molecular target: Tyrosine-protein kinase BTK (Homo sapiens) (UniProt Q06187); assay: Inhibition of recombinant full-length human N-terminally GST-HIS6 tagged BTK (M1 to S659 residues) harboring 3C-cleavage site expressed in Baculovirus infected Sf9 cells assessed as residual activity at 1 uM in presence of [33-gamma]-ATP after 60 mins by scintillation counting method relative to control
Sequence of Tyrosine-protein kinase BTK (Homo sapiens) (Q06187 whole entry, the tested form may be a part): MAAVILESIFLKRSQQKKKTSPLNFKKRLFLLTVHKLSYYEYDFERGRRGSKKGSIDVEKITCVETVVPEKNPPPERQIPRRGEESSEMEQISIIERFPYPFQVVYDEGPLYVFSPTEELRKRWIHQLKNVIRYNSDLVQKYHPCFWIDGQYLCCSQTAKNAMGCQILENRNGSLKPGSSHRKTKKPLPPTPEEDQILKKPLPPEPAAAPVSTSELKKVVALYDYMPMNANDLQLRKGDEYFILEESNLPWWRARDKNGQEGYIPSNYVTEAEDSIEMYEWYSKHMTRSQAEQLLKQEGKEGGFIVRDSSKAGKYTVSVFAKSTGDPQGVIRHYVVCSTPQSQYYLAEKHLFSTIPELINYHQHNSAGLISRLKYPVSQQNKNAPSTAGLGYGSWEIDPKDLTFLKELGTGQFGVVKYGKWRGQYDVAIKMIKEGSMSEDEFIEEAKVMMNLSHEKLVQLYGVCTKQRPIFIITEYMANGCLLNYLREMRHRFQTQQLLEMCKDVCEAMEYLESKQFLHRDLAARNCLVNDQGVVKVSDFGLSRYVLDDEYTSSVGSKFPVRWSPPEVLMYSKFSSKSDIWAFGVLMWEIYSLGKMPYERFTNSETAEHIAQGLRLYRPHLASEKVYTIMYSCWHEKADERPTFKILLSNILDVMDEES

Homo sapiens [11] = organism: Homo sapiens; assay: Selectivity ratio of IC50 for p38alpha MAPK (unknown origin) to IC50 for recombinant human GST-tagged EGFR L858R/T790M double mutant cytoplasmic domain expressed in baculovirus expression system
[12] = molecular target: Tyrosine-protein kinase TXK (Homo sapiens) (UniProt P42681); assay: Inhibition of TXK (unknown origin) assessed as residual activity at 1 uM in presence of [33-gamma]-ATP after 60 mins by scintillation counting method relative to control
Sequence of Tyrosine-protein kinase TXK (Homo sapiens) (P42681 whole entry): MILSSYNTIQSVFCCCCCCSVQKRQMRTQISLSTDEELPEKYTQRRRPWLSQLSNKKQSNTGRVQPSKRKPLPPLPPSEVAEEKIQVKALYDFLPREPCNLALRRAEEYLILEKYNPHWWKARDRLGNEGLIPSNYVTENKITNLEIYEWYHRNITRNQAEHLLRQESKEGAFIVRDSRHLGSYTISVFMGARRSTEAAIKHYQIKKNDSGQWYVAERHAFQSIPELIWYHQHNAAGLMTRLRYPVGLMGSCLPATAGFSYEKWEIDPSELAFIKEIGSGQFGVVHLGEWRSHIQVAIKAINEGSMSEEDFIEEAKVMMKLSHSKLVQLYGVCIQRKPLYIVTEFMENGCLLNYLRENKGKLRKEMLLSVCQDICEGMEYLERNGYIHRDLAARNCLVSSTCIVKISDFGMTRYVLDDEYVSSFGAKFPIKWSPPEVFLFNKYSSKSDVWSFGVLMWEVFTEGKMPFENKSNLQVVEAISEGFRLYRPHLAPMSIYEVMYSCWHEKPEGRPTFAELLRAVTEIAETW

[13] = molecular target: Epidermal growth factor receptor (Homo sapiens, UniProt P00533, T790M/C797S/L858R); assay: Inhibition of recombinant human N-terminally GST-tagged EGFR L858R/T790M/C797S triple mutant expressed in baculovirus in Sf9 insect cells preincubated for 20 mins followed by addition of [33P]-ATP measured after 2 hrs by filter-binding method
[14] = molecular target: T3, Epidermal growth factor receptor; assay: Binding affinity to human EGFR L858R mutant (669 to 1011 residues) expressed in bacterial system preincubated for 1 hr followed by 30 fold dilution measured after 5 hrs
Summary of the method: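 Competition binding: compound's ability to displace an immobilized, active-site-directed ligand from the kinase, reported as Kd. Compound and kinase were equilibrated 1 h, diluted 30-fold in reaction buffer, then equilibrated a further 5 h before read-out.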

[15] = Solubility of the compound at pH 7.5 by UV-HPLC analysis; format: physicochemical; conditions: buffer, read-out: solubility
Summary of the method: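 Solubility measured in the kinase assay buffer (pH 7.5); concentration determined by HPLC with UV detection.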

[16] = molecular target: T3, Epidermal growth factor receptor; assay: Inhibition of recombinant human GST-tagged EGFR L858R mutant cytoplasmic domain expressed in baculovirus expression system preincubated for 20 mins followed by addition of [33P]-ATP measured after 2 hrs by filter-binding method; conditions: read-out: IC50
[17] = molecular target: Epidermal growth factor receptor (Homo sapiens, UniProt P00533, L858R/T790M); assay: Inhibition of recombinant human GST-tagged EGFR L858R/T790M double mutant cytoplasmic domain expressed in baculovirus expression system preincubated for 20 mins followed by addition of [33P]-ATP measured after 2 hrs by filter-binding method
[18] = molecular target: Mitogen-activated protein kinase 9 (Homo sapiens) (UniProt P45984); assay: Inhibition of recombinant full-length human JNK2 (M1 to Y424 residues) expressed in Escherichia coli assessed as residual activity at 1 uM in presence of [33-gamma]-ATP after 60 mins by scintillation counting method relative to control
Sequence of Mitogen-activated protein kinase 9 (Homo sapiens) (P45984 whole entry, looked up, the tested form may be a part): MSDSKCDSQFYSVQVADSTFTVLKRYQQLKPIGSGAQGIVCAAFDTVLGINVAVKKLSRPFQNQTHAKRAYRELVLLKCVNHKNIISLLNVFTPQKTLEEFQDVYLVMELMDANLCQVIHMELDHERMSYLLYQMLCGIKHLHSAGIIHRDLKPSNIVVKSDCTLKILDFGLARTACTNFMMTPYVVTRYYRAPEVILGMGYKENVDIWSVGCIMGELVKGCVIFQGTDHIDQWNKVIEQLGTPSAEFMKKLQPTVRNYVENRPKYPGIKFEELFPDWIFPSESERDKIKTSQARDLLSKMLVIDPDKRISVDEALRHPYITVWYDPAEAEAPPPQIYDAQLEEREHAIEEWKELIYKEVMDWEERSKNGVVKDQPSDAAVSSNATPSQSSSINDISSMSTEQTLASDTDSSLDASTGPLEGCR

[19] = tested on: Epidermal growth factor receptor (Homo sapiens), P00533 [G719C]; assay: as §1, with “G719C” for “T790M/L858R double”
[20] = tested on: Epidermal growth factor receptor (Homo sapiens), P00533 [G719S]; assay: as §1, with “G719S” for “T790M/L858R double”
[21] = molecular target: T1, Mitogen-activated protein kinase 14; assay: Inhibition of p38alpha MAPK (unknown origin) assessed as decrease in ATF2 phosphorylation at Thr69/71 at 1 uM after 1 hr by ELISA
[22] = Drug metabolism in human liver microsomes assessed as parent compound remaining at 100 uM after 4 hrs in presence of NADPH regenerating system by LC-MS analysis; format: ADME, microsome; conditions: read-out: Stability
[23] = tested on: Epidermal growth factor receptor (Homo sapiens), P00533 [L858R,T790M]; assay: Ratio of Kd for human EGFR L858R/T790M double mutant (669 to 1011 residues) after 1 hr to Kd for EGFR L858R/T790M double mutant (669 to 1011 residues) after 6 hrs; summary of the method: as §2
[24] = molecular target: T2, Epidermal growth factor receptor; assay: Binding affinity to wild-type human EGFR (669 to 1011 residues) expressed in bacterial system incubated for 1 hr; format: ADME
Summary of the method: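 Competition binding of inhibitor against an immobilized active-site-directed ligand; Kd read out. Compound and kinase combined and equilibrated for 1 h without dilution (study arm C).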

[25] = molecular target: T2, Epidermal growth factor receptor; assay: Inhibition of recombinant human GST-tagged wild type EGFR ( 668 to 1210 residues) cytoplasmic domain expressed in baculovirus expression system preincubated for 20 mins followed by addition of [33P]-ATP measured after 2 hrs by filter-binding method; conditions: read-out: IC50

SMILES: C=CC(=O)Nc1cccc(-c2c[nH]c3nccc(-c4[nH]c(CCCO)nc4-c4ccc(F)cc4)c23)c1
- Activity [1]: 34%
- Activity [2]: 21%
- Ratio [3]: 3 to 5
- inhibition [4]: Active
- Ratio IC50 (Homo sapiens [5]): > 40
- Activity [6]: 6%
- Ratio [7]: 3 to 5
- Activity [8]: 17%
- Kd [9]: 0.93 nM
- Activity [10]: 17%
- Ratio IC50 (Homo sapiens [11]): 140
- Activity [12]: 3%
- IC50 [13]: Not Active
- Kd [14]: 1.8 nM
- solubility [15]: 299 µg/mL (≈ 621 µM)
- IC50 [16]: < 0.3 nM
- IC50 [17]: 1.52 nM
- Activity [18]: 37%
- Activity [19]: 37%
- Activity [20]: 22%
- IC50 [21]: 214 nM
- remaining at 4 h, 100 µM [22]: 87%
- Ratio [23]: 3 to 5
- Kd [24]: 2 nM
- IC50 [25]: < 0.3 nM
